Consider 17 molecules from ChEMBL document CHEMBL1134361, “C-Isoprenylation of flavonoids enhances binding affinity toward P-glycoprotein and modulation of cancer cell chemoresistance” (J Med Chem, 2001).

Usually Kd stands for the constant that tells how readily two partners part at equilibrium. In general, logP refers to the decadic logarithm of the partition coefficient of the neutral form, usually between octanol and water. A high value points to a more lipophilic compound.

A short description of data set [1]: Effect of Chrysin Alkylation on the Binding to PgP Cytosolic Domain. In kind it is ADME. In a few lines: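 Recombinant Pgp C-terminal cytosolic domain NBD2 (0.5 µM) in 20 mM potassium phosphate pH 6.8 with 0.5 M NaCl, 20% glycerol and 0.01% heptylcarbamoyl glucoside, 25 °C. Ligand titrated in aliquots up to 20 µM. Tryptophan fluorescence (ex 295 nm, em 310–360 nm) integrated; inner-filter corrected with N-acetyltryptophanamide. Curve fit gave KD and percent maximal quenching.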

Data set [2] in a line: Partition coefficient (logP). In kind it is physicochemical. As to conditions: octanol/water. In a few lines:
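Log P estimated by extrapolation from a log P vs R_M calibration curve built with quercetine and platanetine data.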

Data set [3] can be described thus: Hydrophobicity index was determined in C18 reverse phase silica gel 20 * 20 cm plates in methanol:water (8:2). It counts as ADME.
The subject of data set [4] is K562. Put plainly: Relative daunomycin accumulation was determined in PgP-positive leukemic K562/R7 cells with daunomycin at a concentration of 10 uM. In kind it is functional, Homo sapiens. In a few lines: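 K562/R7 human leukemic cells with high Pgp (1 million/mL RPMI 1640) incubated 1 h at 37 °C with 10 µM daunomycin (final), with or without 10 µM modulator. Cells washed three times in ice-cold PBS, kept on ice, intracellular drug fluorescence read by flow cytometry. Fluorescence shift expressed relative to that of 2 µM cyclosporin A reference. Duplicates, at least three experiments.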

Data set [5] is described as follows: Direct binding to PgP recombinant cytosolic domain was measured by percent maximal quenching of the intrinsic fluorescence. As to conditions: cytosol. It counts as ADME. In short, it runs like this: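 Recombinant C-terminal cytosolic NBD2 of Pgp at 0.5 µM in 20 mM potassium phosphate pH 6.8 with 0.5 M NaCl, 20% glycerol and 0.01% heptylcarbamoyl glucopyranoside detergent, 25 °C. Excitation at 295 nm, emission scanned 310–360 nm and integrated, buffer-corrected. Ligand added stepwise up to 20 µM. Inner-filter correction used N-acetyltryptophanamide. Curve fitting gave K_D and percent maximal quenching.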

The molecule `Cc1c(O)cc2oc(-c3ccccc3)cc(=O)c2c1O` came in with a dissociation constant (Kd) in data set [1] of 3100 nM. Moreover, the lipophilicity (logP) in data set [2] turned out to be 5.85. In data set [3], this molecule returned a Hydrophobicity index of 0.512. In data set [4], the Relative daunomycin accumulation was determined as 0.2. Moreover, the “Delta Fmax” value in data set [5] is on record as 46.6%.

Regarding `CC(C)=CCc1c(O)cc2oc(-c3ccccc3)cc(=O)c2c1O`, the Kd in data set [1] worked out at 300 nM. Besides, in data set [2], the logP was found to be 6.15. For the same molecule, the Hydrophobicity index in data set [3] came out at 0.812. The Relative daunomycin accumulation in data set [4] was 0.83. In data set [5], the “Delta Fmax” value turned out to be 83.4%.

For `CC(C)c1c(O)cc2oc(-c3ccccc3)cc(=O)c2c1O`, the dissociation constant Kd in data set [1] turned out to be 210 nM. The logP in data set [2] was 5.95. Further, the Hydrophobicity index in data set [3] is on record as 0.608. Further, the Relative daunomycin accumulation in data set [4] is reported as 0.24. For the same molecule, in data set [5], the “Delta Fmax” value was 39%.

With `O=c1cc(-c2ccccc2)oc2c(Cc3ccccc3)c(O)c(Cc3ccccc3)c(O)c12`, in data set [1], binding was put at a Kd of 36 nM. Moreover, in data set [2], the logP came to 6.41. In addition, in data set [3], the Hydrophobicity index is 1.06. In data set [4], this molecule gave a Relative daunomycin accumulation of 0.39. Further, the “Delta Fmax” value in data set [5] is reported as 40.9%.

`CC(C)=CCC/C(C)=C\Cc1c(O)cc2oc(-c3ccccc3)cc(=O)c2c1O`: in data set [1], the affinity, expressed as Kd, was 45 nM. The molecule further gave a log partition coefficient (logP) in data set [2] of 6.64. The molecule also displayed a Hydrophobicity index in data set [3] of 1.288. The molecule further displayed a Relative daunomycin accumulation in data set [4] of 0.81. For the same molecule, the “Delta Fmax” value in data set [5] worked out at 48.2%.

The molecule `CC(C)Oc1cc(O)c2c(=O)cc(-c3ccccc3)oc2c1` showed a Kd in data set [1] of 1320 nM. Besides, in data set [2], the lipophilicity (logP) is 6.24. This molecule also registered a Hydrophobicity index in data set [3] of 0.898. This molecule came in with a Relative daunomycin accumulation in data set [4] of 0.3. Further, the “Delta Fmax” value in data set [5] came to 53.2%.

With `O=c1cc(-c2ccccc2)oc2cc(OCc3ccccc3)cc(O)c12`, binding in data set [1] was characterised by a dissociation constant (Kd) of 68 nM. For the same molecule, the lipophilicity (logP) in data set [2] came out at 6.42. This molecule also showed a Hydrophobicity index in data set [3] of 1.076. The molecule also had a Relative daunomycin accumulation in data set [4] of 0.27. Besides, the “Delta Fmax” value in data set [5] stood at 29.3%.

In data set [1], `O=c1cc(-c2ccccc2)oc2cc(O)c(Cc3ccccc3)c(O)c12` displayed a Kd of 340 nM. The log partition coefficient (logP) in data set [2] was found to be 6.1. The Hydrophobicity index in data set [3] is reported as 0.754. The molecule further displayed a Relative daunomycin accumulation in data set [4] of 0.09. The “Delta Fmax” value in data set [5] was determined as 72.4%.

Regarding `O=c1cc(-c2ccccc2)oc2c(Cc3ccccc3)c(O)cc(O)c12`, in data set [1], the affinity, expressed as Kd, was 990 nM. The molecule further returned a lipophilicity (logP) in data set [2] of 6.1. The molecule also came in with a Hydrophobicity index in data set [3] of 0.754. In addition, the Relative daunomycin accumulation in data set [4] amounted to 0.25. The “Delta Fmax” value in data set [5] is 99.1%.

As to `CC(C)Oc1c(C(C)C)c(O)c2c(=O)cc(-c3ccccc3)oc2c1C(C)C`, in data set [1], binding was put at a Kd of 33 nM. Also, the logP in data set [2] turned out to be 6.84. Besides, the Hydrophobicity index in data set [3] is reported as 1.479. The Relative daunomycin accumulation in data set [4] is recorded as 0.29. In addition, in data set [5], the “Delta Fmax” value is 38.4%.

In turn, `CC(C)=CCC/C(C)=C\Cc1c(O)cc(O)c2c(=O)cc(-c3ccccc3)oc12` gave an equilibrium dissociation constant (Kd) in data set [1] of 25 nM. For the same molecule, the lipophilicity (logP) in data set [2] amounted to 6.71. Moreover, in data set [3], the Hydrophobicity index amounted to 1.35. In data set [4], this molecule showed a Relative daunomycin accumulation of 0.9. Moreover, the “Delta Fmax” value in data set [5] is on record as 67%.

The molecule `CC(C)Oc1cc2oc(-c3ccccc3)cc(=O)c2c(O)c1C(C)C` displayed a Kd in data set [1] of 280 nM. Besides, in data set [2], the logP is 6.6. The molecule further had a Hydrophobicity index in data set [3] of 1.248. The molecule also gave a Relative daunomycin accumulation in data set [4] of 0.29. For the same molecule, the “Delta Fmax” value in data set [5] is listed as 44.5%.

In data set [1], `CC(C)=CCc1c(O)cc(O)c2c(=O)cc(-c3ccccc3)oc12` returned a Kd of 280 nM. Also, the logP in data set [2] turned out to be 6.2. Further, the Hydrophobicity index in data set [3] was determined as 0.853. This molecule returned a Relative daunomycin accumulation in data set [4] of 1.52. For the same molecule, the “Delta Fmax” value in data set [5] was 81%.

In the case of `CC(C)=CCc1c(O)c(CC=C(C)C)c2oc(-c3ccccc3)cc(=O)c2c1O`, in data set [1], binding was put at a Kd of 15 nM. For the same molecule, in data set [2], the lipophilicity (logP) was determined as 6.56. The molecule also showed a Hydrophobicity index in data set [3] of 1.296. Besides, in data set [4], the Relative daunomycin accumulation is reported as 0.84. Moreover, in data set [5], the “Delta Fmax” value was determined as 21.5%.

On to `COc1cc2oc(-c3ccccc3)cc(=O)c2c(O)c1C`, for which the affinity in data set [1], expressed as Kd, was 1300 nM. In data set [2], this molecule came in with a lipophilicity (logP) of 6.18. The molecule further came in with a Hydrophobicity index in data set [3] of 0.842. Moreover, in data set [4], the Relative daunomycin accumulation is 0.3. The “Delta Fmax” value in data set [5] was found to be 57.3%.

`O=c1cc(-c2ccccc2)oc2cc(O)cc(O)c12` [CHRYSIN] gave an equilibrium dissociation constant (Kd) in data set [1] of 13100 nM. Further, the logP in data set [2] is 5.7. Besides, the Hydrophobicity index in data set [3] amounted to 0.358. Moreover, the Relative daunomycin accumulation in data set [4] was 0.2. In data set [5], the “Delta Fmax” value was 94.6%.

`COc1cc(O)c2c(=O)cc(-c3ccccc3)oc2c1` [TECHTOCHRYSIN]: the Kd in data set [1] was 6300 nM. In data set [2], this molecule had a logP of 6.06. In addition, in data set [3], the Hydrophobicity index is reported as 0.719. Besides, the Relative daunomycin accumulation in data set [4] is 0.23. For the same molecule, the “Delta Fmax” value in data set [5] was 68.1%.
